Test results reported in ChEMBL document CHEMBL4196201, “Discovery of N-(4-{[5-Fluoro-7-(2-methoxyethoxy)quinazolin-4-yl]amino}phenyl)-2-[4-(propan-2-yl)-1 H-1,2,3-triazol-1-yl]acetamide (AZD3229), a Potent Pan-KIT Mutant Inhibitor for the Treatment of Gastrointestinal Stromal Tumors” (J Med Chem, 2018).

What was measured:
[1] = test system: Mast/stem cell growth factor receptor Kit (Homo sapiens), P10721 [UNDEFINED MUTATION]
[2] = test system: Mast/stem cell growth factor receptor Kit (Homo sapiens), P10721 [D816V]
[3] = molecular target: Mast/stem cell growth factor receptor Kit (Homo sapiens) (UniProt P10721)
Chain of Mast/stem cell growth factor receptor Kit (Homo sapiens) (P10721 whole entry): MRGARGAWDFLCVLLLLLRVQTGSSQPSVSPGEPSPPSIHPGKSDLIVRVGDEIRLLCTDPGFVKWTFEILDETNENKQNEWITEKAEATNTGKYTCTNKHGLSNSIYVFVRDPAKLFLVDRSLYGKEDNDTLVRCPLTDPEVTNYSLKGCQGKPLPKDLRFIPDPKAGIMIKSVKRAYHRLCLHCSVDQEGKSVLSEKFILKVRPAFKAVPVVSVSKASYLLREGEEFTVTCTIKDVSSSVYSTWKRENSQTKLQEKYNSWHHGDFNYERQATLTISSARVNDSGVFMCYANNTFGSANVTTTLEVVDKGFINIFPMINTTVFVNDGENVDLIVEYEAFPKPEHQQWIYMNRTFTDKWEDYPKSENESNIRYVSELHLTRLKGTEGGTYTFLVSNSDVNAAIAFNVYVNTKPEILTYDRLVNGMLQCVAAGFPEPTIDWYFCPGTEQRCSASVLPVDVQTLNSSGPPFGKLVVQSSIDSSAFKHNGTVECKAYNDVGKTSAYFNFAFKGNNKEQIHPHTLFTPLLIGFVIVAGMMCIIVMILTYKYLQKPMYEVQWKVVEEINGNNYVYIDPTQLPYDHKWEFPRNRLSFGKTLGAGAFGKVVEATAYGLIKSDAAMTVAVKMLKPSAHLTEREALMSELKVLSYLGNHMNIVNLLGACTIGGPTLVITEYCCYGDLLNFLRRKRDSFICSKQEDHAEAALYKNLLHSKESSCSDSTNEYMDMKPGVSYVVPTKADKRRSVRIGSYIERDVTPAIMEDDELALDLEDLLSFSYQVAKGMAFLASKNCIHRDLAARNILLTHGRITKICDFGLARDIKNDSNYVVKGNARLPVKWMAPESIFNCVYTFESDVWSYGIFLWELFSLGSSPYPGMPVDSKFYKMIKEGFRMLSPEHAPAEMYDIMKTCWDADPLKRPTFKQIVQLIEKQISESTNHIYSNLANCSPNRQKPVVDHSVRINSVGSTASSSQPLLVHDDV

[4] = test system: Mast/stem cell growth factor receptor Kit (Homo sapiens), P10721 [UNDEFINED MUTATION]; remark: listed apart in the source
[5] = test system: Mast/stem cell growth factor receptor Kit (Homo sapiens), P10721 [UNDEFINED MUTATION]; remark: listed apart in the source
[6] = molecular target: Mast/stem cell growth factor receptor Kit (Homo sapiens) (UniProt P10721); remark: listed apart in the source
[7] = test system: Mast/stem cell growth factor receptor Kit (Homo sapiens), P10721 [UNDEFINED MUTATION]; remark: listed apart in the source
[8] = test system: Mast/stem cell growth factor receptor Kit (Homo sapiens), P10721 [V560D,V654A]
[9] = molecular target: Mast/stem cell growth factor receptor Kit (Homo sapiens) (UniProt P10721); remark: listed apart in the source
[10] = test system: Mast/stem cell growth factor receptor Kit (Homo sapiens), P10721 [V560D,D816H]
Chain of Mast/stem cell growth factor receptor Kit (Homo sapiens), P10721 [V560D,D816H] (P10721 whole entry V560D/D816H): as the sequence (P10721 whole entry) above, with V560D, D816H counted along it

[11] = molecular target: Mast/stem cell growth factor receptor Kit (Homo sapiens) (UniProt P10721); remark: listed apart in the source
[12] = Cytotoxicity in mouse parental BA/F3 cells incubated for 72 hrs by MTS assay; format: cell-based, BaF3
[13] = molecular target: Platelet-derived growth factor receptor beta (Homo sapiens) (UniProt P09619); test: Inhibition of TEL-fused PDGFRbeta (unknown origin) transfected in mouse BA/F3 cells assessed as inhibition of cell growth incubated for 72 hrs by MTS assay; format: cell-based
[14] = molecular target: Mast/stem cell growth factor receptor Kit (Homo sapiens) (UniProt P10721); remark: listed apart in the source
[15] = test system: Mast/stem cell growth factor receptor Kit (Homo sapiens), P10721 [UNDEFINED MUTATION]; remark: listed apart in the source
[16] = molecular target: Vascular endothelial growth factor receptor 2 (Homo sapiens) (UniProt P35968)
Chain of Vascular endothelial growth factor receptor 2 (Homo sapiens) (P35968 whole entry): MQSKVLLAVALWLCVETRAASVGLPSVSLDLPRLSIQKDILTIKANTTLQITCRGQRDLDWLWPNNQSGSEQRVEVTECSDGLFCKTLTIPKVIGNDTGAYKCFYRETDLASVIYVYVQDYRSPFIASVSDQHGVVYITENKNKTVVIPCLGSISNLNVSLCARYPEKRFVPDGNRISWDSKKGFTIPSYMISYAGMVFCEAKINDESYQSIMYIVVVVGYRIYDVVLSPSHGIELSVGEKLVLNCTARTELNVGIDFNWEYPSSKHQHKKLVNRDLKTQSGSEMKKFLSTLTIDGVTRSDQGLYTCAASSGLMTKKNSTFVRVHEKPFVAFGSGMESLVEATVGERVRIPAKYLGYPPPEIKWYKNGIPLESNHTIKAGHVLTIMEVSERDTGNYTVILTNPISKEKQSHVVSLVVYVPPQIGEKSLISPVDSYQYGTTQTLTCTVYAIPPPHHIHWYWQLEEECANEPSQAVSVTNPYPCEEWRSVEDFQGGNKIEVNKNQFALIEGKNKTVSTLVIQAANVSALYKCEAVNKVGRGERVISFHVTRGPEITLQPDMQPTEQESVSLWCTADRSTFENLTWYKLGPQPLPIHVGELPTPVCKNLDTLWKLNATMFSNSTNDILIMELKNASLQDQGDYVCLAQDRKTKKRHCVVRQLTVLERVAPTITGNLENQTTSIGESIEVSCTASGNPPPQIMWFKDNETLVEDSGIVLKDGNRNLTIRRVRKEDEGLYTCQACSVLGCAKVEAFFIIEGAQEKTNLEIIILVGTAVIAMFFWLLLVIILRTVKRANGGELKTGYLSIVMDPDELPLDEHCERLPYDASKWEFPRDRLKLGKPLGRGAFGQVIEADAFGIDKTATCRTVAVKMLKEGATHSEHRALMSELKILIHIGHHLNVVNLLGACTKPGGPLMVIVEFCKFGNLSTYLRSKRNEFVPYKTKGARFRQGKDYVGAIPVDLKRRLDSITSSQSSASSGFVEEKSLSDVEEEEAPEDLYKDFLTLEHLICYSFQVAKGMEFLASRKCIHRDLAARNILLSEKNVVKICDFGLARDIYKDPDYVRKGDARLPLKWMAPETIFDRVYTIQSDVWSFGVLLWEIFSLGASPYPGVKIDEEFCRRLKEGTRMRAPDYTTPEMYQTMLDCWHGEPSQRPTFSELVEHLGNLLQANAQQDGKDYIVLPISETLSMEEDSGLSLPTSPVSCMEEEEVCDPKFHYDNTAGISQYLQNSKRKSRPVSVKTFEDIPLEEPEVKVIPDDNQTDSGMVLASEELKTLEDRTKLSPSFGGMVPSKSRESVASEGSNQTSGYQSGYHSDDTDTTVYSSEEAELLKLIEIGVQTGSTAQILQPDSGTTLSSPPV

[17] = test system: Mast/stem cell growth factor receptor Kit (Homo sapiens), P10721 [V560D]
Chain of Mast/stem cell growth factor receptor Kit (Homo sapiens), P10721 [V560D] (P10721 whole entry V560D): as the sequence (P10721 whole entry) above, with V560D counted along it

Homo sapiens = species on record: Homo sapiens; test: Selectivity index, ratio of GI50 for inhibition of Kit exon 11 deletion and D816H mutant (unknown origin) transfected in mouse BA/F3 cells assessed as inhibition of cell growth to GI50 for inhibition of KDR (unknown origin) transfected in mouse BA/F3 cells assessed as inhibition of cell growth; format: cell-based
[18] = Lipophilicity, log D of the compound at pH 7.4; format: physicochemical; conditions: buffer
[19] = Protein binding in rat plasma; format: ADME, cell-free; conditions: pooled result: one value given for 4 cell lines, strains, targets or settings, read-out: PPB (converted)
[20] = test system: Mast/stem cell growth factor receptor Kit (Homo sapiens), P10721 [UNDEFINED MUTATION]; remark: listed apart in the source
BaF3 [21] = test: Antitumor activity against mouse BA/F3 cells expressing Kit exon 11 deletion (557 to 558 residues) and D816H mutant (unknown origin) allografted in CB17 SCID mouse assessed as inhibition of tumor growth at 100 mg/kg, po qd measured on last day of dosing; format: functional; conditions: read-out: TGI
In short: (§1)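 Ba/F3 cells bearing the KIT exon 11 del/D816H or exon 11 del/V654A mutation were grown as allografts in mice. Compounds were given p.o. once (QD) or twice daily (BD), and vehicle was given BD p.o. Tumor growth inhibition and regression (%) were taken on the last day of dosing. p-values were calculated relative to vehicle.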

[22] = test system: Platelet-derived growth factor receptor alpha (Homo sapiens), P16234 [V561D,D842V]
BaF3 [23] = test: Antitumor activity against mouse BA/F3 cells expressing Kit exon 11 deletion (557 to 558 residues) and D816H mutant (unknown origin) allografted in CB17 SCID mouse assessed as tumor regression at 100 mg/kg, po qd measured on last day of dosing; format: functional
In short: as §1

[24] = molecular target: Platelet-derived growth factor receptor alpha (Homo sapiens) (UniProt P16234)
BaF3 [25] = test: Antitumor activity against mouse BA/F3 cells expressing Kit exon 11 deletion (557 to 558 residues) and V654 mutant (unknown origin) allografted in CB17 SCID mouse assessed as inhibition of tumor growth at 300 mg/kg, po qd measured on last day of dosing; format: functional; conditions: read-out: TGI
In short: as §1

BaF3 [26] = test: Antitumor activity against mouse BA/F3 cells expressing Kit exon 11 deletion (557 to 558 residues) and D816H mutant (unknown origin) allografted in CB17 SCID mouse assessed as tumor regression at 300 mg/kg, po qd measured on last day of dosing; format: functional
In short: as §1

BaF3 [27] = test: Antitumor activity against mouse BA/F3 cells expressing Kit exon 11 deletion (557 to 558 residues) and V654 mutant (unknown origin) allografted in CB17 SCID mouse assessed as tumor regression at 300 mg/kg, po qd measured on last day of dosing; format: functional
In short: as §1

[28] = test system: Mast/stem cell growth factor receptor Kit (Homo sapiens), P10721 [UNDEFINED MUTATION]; remark: listed apart in the source
BaF3 [29] = test: Antitumor activity against mouse BA/F3 cells expressing Kit exon 11 deletion (557 to 558 residues) and D816H mutant (unknown origin) allografted in CB17 SCID mouse assessed as inhibition of tumor growth at 300 mg/kg, po qd measured on last day of dosing; format: functional; conditions: read-out: TGI
In short: as §1

BaF3 [30] = test: Antitumor activity against mouse BA/F3 cells expressing Kit exon 11 deletion (557 to 558 residues) and V654 mutant (unknown origin) allografted in CB17 SCID mouse assessed as inhibition of tumor growth at 80 mg/kg, po qd measured on last day of dosing; format: functional; conditions: read-out: TGI
In short: as §1

BaF3 [31] = test: Antitumor activity against mouse BA/F3 cells expressing Kit exon 11 deletion (557 to 558 residues) and V654 mutant (unknown origin) allografted in CB17 SCID mouse assessed as tumor regression at 80 mg/kg, po qd measured on last day of dosing; format: functional
In short: as §1

In the case of `Cn1cc(-c2cc3c(N4CCN(c5ncc([C@@](C)(N)c6ccc(F)cc6)cn5)CC4)ncnn3c2)cn1` [AVAPRITINIB], the GI50 [1] is reported as 19 nM, the GI50 [2] is reported as 8 nM and the GI50 [3] is reported as 751 nM. It also gave a GI50 [4] of 34 nM, a GI50 [5] of 17 nM and a GI50 [6] of 167 nM. For the same molecule, the GI50 [7] was 860 nM, the GI50 [8] was 427 nM and the GI50 [9] was 69 nM. The GI50 [10] was 29 nM, the GI50 [11] was 78 nM and the GI50 at 72 h [12] was 4080 nM. It also gave a GI50 [13] of 22 nM, a GI50 [14] of 117 nM and a GI50 [15] of 292 nM. The GI50 [16] was 4950 nM and the GI50 [17] was 42 nM.

In the case of `COc1cc2ncnc(Oc3ccc(NC(=O)Cn4cc(C(C)C)nn4)cc3)c2cc1OC`, the GI50 [5] is reported as 19 nM, the GI50 [7] is reported as 17 nM and the GI50 at 72 h [12] is reported as > 10000 nM. For the same molecule, the GI50 [15] was 3 nM, the GI50 [16] was 612 nM and the Selectivity index (KDR GI50 / Kit GI50) (Homo sapiens) was 32 to 32.2. It also gave a logD [18] of 2.9.

In the case of `COc1cc(F)c2c(Nc3ccc(NC(=O)Cn4cc(C(C)C)nn4)cc3)ncnc2c1`, the GI50 [5] is reported as 25 nM, the GI50 [7] is reported as 68 nM and the GI50 at 72 h [12] is reported as > 10000 nM. The GI50 [15] was 2 nM, the fraction unbound [19] was 0.003 and the GI50 [16] was > 10000 nM. For the same molecule, the Selectivity index (KDR GI50 / Kit GI50) (Homo sapiens) was > 400.

For `CNC(=O)c1cc(Oc2ccc(NC(=O)Nc3ccc(Cl)c(C(F)(F)F)c3)c(F)c2)ccn1` [REGORAFENIB], the GI50 [1] was 63 nM, the GI50 [20] was 47 nM and the GI50 [2] was 2370 nM. For the same molecule, the GI50 [3] was 1270 nM, the GI50 [4] was 49 nM and the GI50 [5] was 290 to 297 nM. The GI50 [6] was 114 nM, the GI50 [7] was 33 nM and the inhibition in vivo at 100 mg/kg (BaF3 [21]) was > 100%. For the same molecule, the GI50 [8] was 549 nM, the GI50 [9] was 833 nM and the GI50 [10] was 834 nM. It also gave a GI50 [22] of 522 nM, a GI50 at 72 h [12] of 9950 nM and a GI50 [13] of 29 nM. It also gave a GI50 [14] of 943 nM, a GI50 [15] of 231 to 234 nM and a GI50 [16] of 114 nM. It also gave a GI50 [17] of 108 nM, an Activity (BaF3 [23]) of 39% and a GI50 [24] of 51 nM.

`CCn1c(=O)c(-c2cc(NC(=O)Nc3ccccc3)c(F)cc2Br)cc2cnc(NC)cc21` [RIPRETINIB] showed a GI50 at 72 h [12] of 8040 nM, a GI50 [13] of 45 nM and a GI50 [16] of 98 nM.

`COc1cc2ncnc(Oc3ccc(NC(=O)Cn4cc(C(C)C)cn4)cc3)c2cc1OC` gave a GI50 [5] of 21 nM, a Selectivity index (KDR GI50 / Kit GI50) (Homo sapiens) of 11.4 and a logD [18] of 3.8.

Molecule `COc1cc2ncnc(Oc3ccc(NC(=O)Cn4cnc(C(C)C)c4)cc3)c2cc1OC` has a GI50 [5] of 21 nM, a Selectivity index (KDR GI50 / Kit GI50) (Homo sapiens) of 34.1 and a logD [18] of 3.3.

Work on `Cc1ccc(NC(=O)c2ccc(CN3CCN(C)CC3)cc2)cc1Nc1nccc(-c2cccnc2)n1` [IMATINIB] yielded a GI50 [1] of 216 nM, an inhibition in vivo at 300 mg/kg (BaF3 [25]) of 34% and a GI50 [20] of 312 nM. For the same molecule, the GI50 [3] was 3950 nM, the GI50 [5] was 535 to 537 nM and the Activity (BaF3 [26]) was 0%. For the same molecule, the GI50 [6] was 192 nM, the GI50 [9] was 2750 nM and the GI50 [10] was 1190 nM. For the same molecule, the GI50 [11] was 17 nM, the GI50 [22] was 567 nM and the GI50 at 72 h [12] was > 10000 nM. It also gave a GI50 [13] of 102 nM, an Activity (BaF3 [27]) of 0% and a GI50 [28] of 669 nM. The GI50 [17] was 70 nM and the inhibition in vivo at 300 mg/kg (BaF3 [29]) was 43%.

In the case of `COc1cc2ncnc(Oc3ccc(NC(=O)Cc4ncn(C(C)C)n4)cc3)c2cc1OC`, the GI50 [5] is reported as 1370 nM, the Selectivity index (KDR GI50 / Kit GI50) (Homo sapiens) is reported as 3.9 and the logD [18] is reported as 2.3.

Molecule `COc1cc2ncnc(Oc3ccc(NC(=O)Cc4nnc(C(C)C)s4)cc3)c2cc1OC` has a GI50 [5] of 26 nM, a Selectivity index (KDR GI50 / Kit GI50) (Homo sapiens) of 9.9 and a logD [18] of 3.3.

For `CCN(CC)CCNC(=O)c1c(C)[nH]c(/C=C2\C(=O)Nc3ccc(F)cc32)c1C` [SUNITINIB], the GI50 [1] was 214 nM, the GI50 [3] was 12 nM and the GI50 [4] was 271 nM. It also gave a GI50 [5] of 398 to 400 nM, a GI50 [10] of 696 nM and a GI50 [11] of 4 nM. For the same molecule, the GI50 [22] was 631 nM, the GI50 at 72 h [12] was 4790 nM and the inhibition in vivo at 80 mg/kg (BaF3 [30]) was > 100%. The GI50 [13] was 114 nM, the GI50 [28] was 782 nM and the Activity (BaF3 [31]) was 87%. The GI50 [24] was 30 nM.

With `COc1cc2ncnc(Oc3ccc(NC(=O)Cn4nnc(C(C)C)n4)cc3)c2cc1OC` the GI50 [5] was 42 nM, the Selectivity index (KDR GI50 / Kit GI50) (Homo sapiens) was 15.7 and the logD [18] was 3.
